Calls of active or inactive are those of the source. The rule behind the calls is not given here.

Test [1] deals with T1, 5-hydroxytryptamine receptor 1A (Homo sapiens, UniProt P08908).
T1 sequence (P08908 whole entry): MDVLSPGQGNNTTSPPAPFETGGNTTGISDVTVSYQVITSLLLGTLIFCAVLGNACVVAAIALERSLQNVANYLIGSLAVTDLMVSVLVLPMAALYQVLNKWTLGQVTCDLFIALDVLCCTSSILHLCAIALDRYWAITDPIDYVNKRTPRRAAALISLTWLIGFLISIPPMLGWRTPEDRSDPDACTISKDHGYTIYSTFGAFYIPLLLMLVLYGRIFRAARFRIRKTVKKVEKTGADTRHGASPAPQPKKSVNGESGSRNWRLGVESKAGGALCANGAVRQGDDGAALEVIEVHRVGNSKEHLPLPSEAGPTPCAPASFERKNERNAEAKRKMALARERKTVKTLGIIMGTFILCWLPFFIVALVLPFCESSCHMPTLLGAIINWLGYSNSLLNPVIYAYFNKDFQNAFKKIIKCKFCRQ
Put plainly: Displacement of [3H]WAY100635 from human recombinant 5-HT1A receptor expressed in CHO cells. The test is classed as cell-based. A general note: Displacement assays read how much labelled ligand stays bound in the presence of the test substance.

Test [2] addresses T2, 5-hydroxytryptamine receptor 1D (Homo sapiens, UniProt P28221). Kind of test: Displacement of [3H]5-HT from human recombinant 5-HT1D receptor expressed in CHO cells. The class given is cell-based.
Test [3] has as its target T3, 5-hydroxytryptamine receptor 1B (Homo sapiens, UniProt P28222). Put plainly: Displacement of [3H]5-HT from human recombinant 5-HT1B receptor expressed in CHO cells. The test is classed as cell-based.
In test [4] the target is Sodium-dependent serotonin transporter (Rattus norvegicus, UniProt P31652). Put plainly: Inhibition of [3H]5-HT uptake at SERT in rat cortical synaptosomes. The test is classed as subcellular, Brain.
Chain of Sodium-dependent serotonin transporter (P31652 whole entry): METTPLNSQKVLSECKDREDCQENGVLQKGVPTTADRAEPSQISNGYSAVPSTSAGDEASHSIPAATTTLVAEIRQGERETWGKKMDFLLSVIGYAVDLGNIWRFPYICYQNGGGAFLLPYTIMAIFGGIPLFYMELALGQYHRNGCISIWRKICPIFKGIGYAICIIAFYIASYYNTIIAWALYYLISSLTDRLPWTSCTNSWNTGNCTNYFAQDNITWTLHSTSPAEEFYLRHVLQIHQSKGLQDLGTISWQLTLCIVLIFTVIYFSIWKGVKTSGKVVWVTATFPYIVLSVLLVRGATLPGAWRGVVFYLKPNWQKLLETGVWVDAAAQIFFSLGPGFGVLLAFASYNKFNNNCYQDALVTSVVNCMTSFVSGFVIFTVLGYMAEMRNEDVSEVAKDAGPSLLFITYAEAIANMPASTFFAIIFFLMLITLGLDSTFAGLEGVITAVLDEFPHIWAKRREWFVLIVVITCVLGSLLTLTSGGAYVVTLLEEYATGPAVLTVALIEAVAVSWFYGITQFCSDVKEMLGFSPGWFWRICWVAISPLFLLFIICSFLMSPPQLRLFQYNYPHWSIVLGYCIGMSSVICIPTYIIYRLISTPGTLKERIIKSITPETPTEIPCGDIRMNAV
Test [5] deals with T2, 5-hydroxytryptamine receptor 1D. Put plainly: Inverse agonist activity at human recombinant 5-HT1D receptor expressed in CHO cells by [S35]GTPgammaS binding assay. The class given is functional, cell-based. The gist of the method: (§1)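 [35S]-GTPγS binding in membranes from 10^6 cells (HEK293 for 5-HT1A; CHO for 5-HT1B, 5-HT1D), preincubated 30 min at 30 °C with compound in 20 mM HEPES pH 7.4, 3 mM MgCl2, 100 mM NaCl, 10 μM GDP, 0.2 mM ascorbate. 100 pM [35S]-GTPγS added, 30 min more at 30 °C; nonspecific with 20 μM GTPγS; filtration and scintillation counting.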

The target of test [6] is T4, 5-hydroxytryptamine receptor 1A (Homo sapiens) (UniProt P08908).
T4 sequence (whole entry): T1 sequence (P08908 whole entry)
Put plainly: Inverse agonist activity at human recombinant 5-HT1A receptor expressed in HEK293 cells by [S35]GTPgammaS binding assay. The class given is functional, cell-based. The gist of the method: as §1
Background: GTPγS is a poorly hydrolysed GTP analogue; its binding reports G protein activation.

The target in test [7] is T3, 5-hydroxytryptamine receptor 1B. Kind of test: Inverse agonist activity at human recombinant 5-HT1B receptor expressed in CHO cells by [S35]GTPgammaS binding assay. The test is classed as functional, cell-based. Summed up:
as §1

Test [8] has as its target T4, 5-hydroxytryptamine receptor 1A (Homo sapiens). Kind of test: Intrinsic activity at human recombinant 5-HT1A receptor expressed in HEK293 cells by [S35]GTPgammaS binding assay relative to 5-HT. The test is classed as functional, cell-based. Summed up: as §1
The target in test [9] is T3, 5-hydroxytryptamine receptor 1B. Put plainly: Intrinsic activity at human recombinant 5-HT1B receptor expressed in CHO cells by [S35]GTPgammaS binding assay relative to 5-HT. The test is classed as functional, cell-based. The gist of the method:
as §1

The target in test [10] is T2, 5-hydroxytryptamine receptor 1D. Kind of test: Intrinsic activity at human recombinant 5-HT1D receptor expressed in CHO cells by [S35]GTPgammaS binding assay relative to 5-HT. The class given is functional, cell-based. The gist of the method: as §1
In test [11] the target is 5-hydroxytryptamine receptor 7 (Homo sapiens, UniProt P34969). Put plainly: Binding affinity to human recombinant 5-HT7 receptor by radioligand displacement assay.
Chain of 5-hydroxytryptamine receptor 7 (P34969 whole entry): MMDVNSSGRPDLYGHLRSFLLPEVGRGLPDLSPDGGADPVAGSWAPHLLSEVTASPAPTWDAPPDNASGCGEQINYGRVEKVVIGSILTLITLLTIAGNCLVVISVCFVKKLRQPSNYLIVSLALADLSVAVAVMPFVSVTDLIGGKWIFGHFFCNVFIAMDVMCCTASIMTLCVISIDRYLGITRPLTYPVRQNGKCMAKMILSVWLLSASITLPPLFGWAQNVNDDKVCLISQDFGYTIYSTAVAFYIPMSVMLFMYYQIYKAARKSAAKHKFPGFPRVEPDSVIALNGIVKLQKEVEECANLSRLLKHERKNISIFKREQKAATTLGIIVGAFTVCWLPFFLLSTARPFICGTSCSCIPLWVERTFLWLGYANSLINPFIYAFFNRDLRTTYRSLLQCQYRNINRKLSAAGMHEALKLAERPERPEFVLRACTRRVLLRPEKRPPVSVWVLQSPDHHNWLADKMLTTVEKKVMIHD
The target of the next test is D(3) dopamine receptor (Homo sapiens, UniProt P35462). Put plainly: Binding affinity to human recombinant dopamine D3 receptor by radioligand displacement assay.
Chain of D(3) dopamine receptor (P35462 whole entry): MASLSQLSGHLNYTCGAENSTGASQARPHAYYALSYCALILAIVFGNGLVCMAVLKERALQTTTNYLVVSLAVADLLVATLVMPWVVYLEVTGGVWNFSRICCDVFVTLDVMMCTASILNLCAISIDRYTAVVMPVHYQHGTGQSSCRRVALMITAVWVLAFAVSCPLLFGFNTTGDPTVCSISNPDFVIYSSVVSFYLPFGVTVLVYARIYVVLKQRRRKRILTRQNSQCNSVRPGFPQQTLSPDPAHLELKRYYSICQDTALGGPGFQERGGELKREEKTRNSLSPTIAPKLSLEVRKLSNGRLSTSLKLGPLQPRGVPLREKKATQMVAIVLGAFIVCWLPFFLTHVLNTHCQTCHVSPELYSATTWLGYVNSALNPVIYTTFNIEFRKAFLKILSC
Test [12] has as its target 5-hydroxytryptamine receptor 6 (Homo sapiens, UniProt P50406). Put plainly: Binding affinity to human recombinant 5-HT6 receptor by radioligand displacement assay.
The target in test [13] is 5-hydroxytryptamine receptor 2A (Homo sapiens, UniProt P28223). Put plainly: Binding affinity to human recombinant 5-HT2A receptor by radioligand displacement assay.
Chain of 5-hydroxytryptamine receptor 2A (P28223 whole entry): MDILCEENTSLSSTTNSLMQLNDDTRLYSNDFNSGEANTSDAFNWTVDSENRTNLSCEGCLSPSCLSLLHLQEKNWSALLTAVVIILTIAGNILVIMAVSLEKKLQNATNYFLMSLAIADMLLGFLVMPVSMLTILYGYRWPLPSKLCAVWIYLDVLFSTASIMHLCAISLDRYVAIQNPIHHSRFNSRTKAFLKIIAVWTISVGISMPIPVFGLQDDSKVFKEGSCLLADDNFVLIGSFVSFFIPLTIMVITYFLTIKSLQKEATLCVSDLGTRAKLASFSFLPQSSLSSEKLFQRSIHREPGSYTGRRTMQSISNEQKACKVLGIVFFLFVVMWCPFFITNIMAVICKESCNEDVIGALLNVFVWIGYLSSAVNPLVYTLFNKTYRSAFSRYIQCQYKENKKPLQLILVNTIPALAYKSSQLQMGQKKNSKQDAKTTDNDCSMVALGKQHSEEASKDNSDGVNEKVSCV
The target of another test is D(2) dopamine receptor (Homo sapiens, UniProt P14416). Kind of test: Binding affinity to human recombinant dopamine D2 receptor by radioligand displacement assay.
Chain of D(2) dopamine receptor (P14416 whole entry): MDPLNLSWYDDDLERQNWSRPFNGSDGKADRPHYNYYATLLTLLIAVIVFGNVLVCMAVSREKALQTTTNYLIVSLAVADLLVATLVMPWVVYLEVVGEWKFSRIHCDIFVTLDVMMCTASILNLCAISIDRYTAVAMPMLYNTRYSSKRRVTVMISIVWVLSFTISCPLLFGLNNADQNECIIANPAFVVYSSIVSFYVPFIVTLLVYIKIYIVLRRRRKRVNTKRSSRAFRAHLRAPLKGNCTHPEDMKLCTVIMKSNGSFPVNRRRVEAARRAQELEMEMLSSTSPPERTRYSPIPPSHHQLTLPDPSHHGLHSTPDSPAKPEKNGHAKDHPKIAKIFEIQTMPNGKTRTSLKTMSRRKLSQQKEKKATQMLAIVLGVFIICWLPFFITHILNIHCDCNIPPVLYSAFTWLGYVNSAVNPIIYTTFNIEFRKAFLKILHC
Test [14] has as its target 5-hydroxytryptamine receptor 2B (Homo sapiens, UniProt P41595). Put plainly: Binding affinity to human recombinant 5-HT2B receptor by radioligand displacement assay.
In test [15] the target is T5, 5-hydroxytryptamine receptor 2C (Homo sapiens, UniProt P28335).
T5 sequence (P28335 whole entry): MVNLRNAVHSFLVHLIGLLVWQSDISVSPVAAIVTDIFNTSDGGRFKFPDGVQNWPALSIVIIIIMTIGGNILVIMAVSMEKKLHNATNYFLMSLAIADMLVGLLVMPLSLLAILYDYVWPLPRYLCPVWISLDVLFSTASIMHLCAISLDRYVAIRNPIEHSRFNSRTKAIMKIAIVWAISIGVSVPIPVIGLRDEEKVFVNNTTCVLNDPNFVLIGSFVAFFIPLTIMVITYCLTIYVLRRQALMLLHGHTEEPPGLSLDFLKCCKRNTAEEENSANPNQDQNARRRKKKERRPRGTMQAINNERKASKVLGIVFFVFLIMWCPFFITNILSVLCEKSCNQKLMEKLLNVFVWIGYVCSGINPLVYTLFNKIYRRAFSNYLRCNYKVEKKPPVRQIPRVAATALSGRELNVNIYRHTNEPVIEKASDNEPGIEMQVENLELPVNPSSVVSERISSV
Kind of test: Binding affinity to human recombinant 5-HT2C receptor by radioligand displacement assay.

T3 sequence (P28222 whole entry): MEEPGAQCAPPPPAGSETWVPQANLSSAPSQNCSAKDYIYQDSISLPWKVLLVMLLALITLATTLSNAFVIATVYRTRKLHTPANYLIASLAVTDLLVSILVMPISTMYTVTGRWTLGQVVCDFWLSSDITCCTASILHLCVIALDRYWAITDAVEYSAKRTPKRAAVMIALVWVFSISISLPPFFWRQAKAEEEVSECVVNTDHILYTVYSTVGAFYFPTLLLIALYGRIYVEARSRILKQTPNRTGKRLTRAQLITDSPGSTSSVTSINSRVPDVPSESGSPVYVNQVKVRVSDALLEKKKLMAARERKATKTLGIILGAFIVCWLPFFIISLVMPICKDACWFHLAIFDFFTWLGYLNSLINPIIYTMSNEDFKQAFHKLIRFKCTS
Chain of 5-hydroxytryptamine receptor 2B (P41595 whole entry): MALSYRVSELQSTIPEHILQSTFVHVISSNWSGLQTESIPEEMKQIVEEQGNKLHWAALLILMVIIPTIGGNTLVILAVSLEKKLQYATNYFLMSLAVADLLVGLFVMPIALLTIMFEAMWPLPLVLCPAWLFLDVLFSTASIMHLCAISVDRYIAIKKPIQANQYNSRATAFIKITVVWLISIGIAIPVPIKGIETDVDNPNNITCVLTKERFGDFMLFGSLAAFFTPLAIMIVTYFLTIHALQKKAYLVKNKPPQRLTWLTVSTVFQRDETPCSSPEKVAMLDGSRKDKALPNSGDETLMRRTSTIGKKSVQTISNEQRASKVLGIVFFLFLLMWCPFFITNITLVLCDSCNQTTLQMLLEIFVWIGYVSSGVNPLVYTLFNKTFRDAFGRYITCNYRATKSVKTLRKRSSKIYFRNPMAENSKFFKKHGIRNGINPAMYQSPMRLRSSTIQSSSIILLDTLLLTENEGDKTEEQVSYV
Chain of 5-hydroxytryptamine receptor 6 (P50406 whole entry): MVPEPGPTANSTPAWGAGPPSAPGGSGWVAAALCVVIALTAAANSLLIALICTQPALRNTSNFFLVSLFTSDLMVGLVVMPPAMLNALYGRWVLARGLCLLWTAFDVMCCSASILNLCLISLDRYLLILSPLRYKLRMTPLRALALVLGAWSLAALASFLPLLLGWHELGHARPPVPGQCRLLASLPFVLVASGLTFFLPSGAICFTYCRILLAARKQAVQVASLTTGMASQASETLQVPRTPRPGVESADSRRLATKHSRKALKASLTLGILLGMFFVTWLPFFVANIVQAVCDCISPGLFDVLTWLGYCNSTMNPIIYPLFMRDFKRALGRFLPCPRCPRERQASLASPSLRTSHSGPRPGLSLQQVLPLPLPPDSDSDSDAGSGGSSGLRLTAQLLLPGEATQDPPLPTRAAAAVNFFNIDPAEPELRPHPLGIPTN
T2 sequence (P28221 whole entry): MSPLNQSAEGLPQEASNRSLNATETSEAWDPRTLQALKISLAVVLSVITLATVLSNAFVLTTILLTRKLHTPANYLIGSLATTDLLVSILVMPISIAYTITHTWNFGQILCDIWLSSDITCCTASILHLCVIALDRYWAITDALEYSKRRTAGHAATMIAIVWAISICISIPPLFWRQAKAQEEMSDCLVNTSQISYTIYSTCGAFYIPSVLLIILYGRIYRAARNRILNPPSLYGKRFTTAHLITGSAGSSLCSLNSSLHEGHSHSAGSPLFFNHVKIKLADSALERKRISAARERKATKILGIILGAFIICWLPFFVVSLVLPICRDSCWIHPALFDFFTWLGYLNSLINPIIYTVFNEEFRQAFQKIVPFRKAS

In the case of `Cc1ccc2c(N3CCN(CCc4cccc(N5CCCOC5=O)c4)CC3)cccc2n1`, the Ki (as a rule, a measure of affinity in units of concentration, obtained from inhibition or displacement) in test [1] is 2.51 nM; in test [2], 0.251 nM; in test [3] it was 31.6 nM.
In the case of `COc1ccc(C(=O)Nc2cccc(CCN3CCN(c4cccc5nc(C)ccc45)CC3)c2)cc1`, the inhibition constant (Ki) in [1] is 3.16 nM; in test [4], 1260 nM; in test [2], 0.501 nM; in test [3], 3.98 nM. Also, the result in test [5], in test [6] and in test [7] was Active.
In the case of `Cc1ccc2c(N3CCN(CCc4ccc5c(c4)NC(=O)CO5)CC3)cccc2n1`, the Intrinsic activity in test [8] was determined as 0.2; in [9], 0.1.
For the molecule `Cc1ccc2c(N3CCN(CCc4cccc(NC(=O)Nc5ccccc5F)c4)CC3)cccc2n1`, the Ki in [1] is 3.16 nM; in test [4] it was 2000 nM; in [2], 0.2 nM; in test [3] it was 1 nM.
Turning to `Cc1ccc2c(N3CCN(CCc4cccc(NC(=O)Nc5cccc(F)c5)c4)CC3)cccc2n1`, the inhibitory constant (Ki) in [1] is 3.98 nM; in test [4], 2510 nM; in [2], 0.631 nM; in [3], 3.98 nM. Also, the Intrinsic activity in test [8] and in test [10] was 0 in each case. Also, the outcome in test [7] was Active.
For the molecule `CCC(=O)Nc1cccc(CCN2CCN(c3cccc4nc(C)ccc34)CC2)c1`, the inhibitory constant (Ki) was 2 nM in test [1], 1260 nM in test [4], 0.2 nM in test [2] and 1.26 nM in test [3]. For the same molecule, the Intrinsic activity in test [8] turned out to be 0. Further, the outcome in test [5] and in test [7] was Active.
On to `Cc1ccc2c(N3CCN(CCc4cccc(NC(=O)C(C)C)c4)CC3)cccc2n1`, for which the Ki in test [1] was 2 nM; in [4] it was 1260 nM; in test [2] it was 0.158 nM; in test [3], 1.58 nM. Moreover, the result in test [5], in test [6] and in test [7] was Active.
Take `Cc1ccc2c(N3CCN(CCc4cccc(NC(=O)c5ccccc5F)c4)CC3)cccc2n1`: the inhibitory constant (Ki) in test [1] was 1 nM; in test [4] it was 631 nM; in [2], 0.251 nM; in [3], 3.16 nM. The outcome in test [5] and in [6] was Active. Besides, the Intrinsic activity in test [9] came to 0.
`COc1ccccc1C(=O)Nc1cccc(CCN2CCN(c3cccc4nc(C)ccc34)CC2)c1`: the inhibitory constant (Ki) was 2.51 nM in [1], 794 nM in test [4], 0.631 nM in [2] and 3.98 nM in test [3].
Take `Cc1ccc2c(N3CCN(CCc4cccc(NC(=O)Nc5ccc(F)cc5)c4)CC3)cccc2n1`: the inhibitory constant (Ki) in test [1] was 2.51 nM; in test [4] it was 1260 nM; in [2] it was 0.501 nM; in test [3] it was 3.16 nM.
For `Cc1ccc2c(N3CCN(CCc4cccc(NC(=O)c5scnc5C)c4)CC3)cccc2n1`, the Ki in test [1] was 0.398 nM; in [4], 501 nM; in [2], 0.251 nM; in [3], 2 nM. In addition, the outcome in test [5] and in [6] was Active. In addition, the Intrinsic activity in test [9] turned out to be 0.
Turning to `CC(=O)Nc1cccc(CCN2CCN(c3cccc4nc(C)ccc34)CC2)c1`, the Ki in [1] is 1 nM; in [4], 1260 nM; in test [11], 63.1 nM; on D(3) dopamine receptor, 158 nM; in test [12] it was > 3980 nM; in test [13], 251 nM. For the same molecule, the inhibitory constant (Ki) is 0.251 nM in test [2]; 398 nM at D(2) dopamine receptor; 0.501 nM in [3]; 158 nM in test [14]; 1000 nM in test [15].
As for `Cc1ccc2c(N3CCN(CCc4cccc(N5CCCNC5=O)c4)CC3)cccc2n1`, the Ki in [1] is 3.16 nM; in test [2], 0.316 nM; in [3], 39.8 nM.
With `Cc1ccc2c(N3CCN(CCc4cccc(N5C(=O)CCC5=O)c4)CC3)cccc2n1`, the Ki in test [1] was 3.16 nM; in test [4], 20000 nM; in test [2] it was 1.58 nM; in test [3] it was 39.8 nM.
In the case of `Cc1ccc2c(N3CCN(CCc4cccc(NC(=O)C(C)(C)C)c4)CC3)cccc2n1`, the inhibitory constant (Ki) is 6.31 nM in test [1], 1580 nM in test [4], 0.316 nM in test [2] and 2 nM in test [3]. The outcome in test [5], in test [6] and in test [7] was Active.
Turning to `Cc1ccc2c(N3CCN(CCc4cccc(NC(=O)c5cnccn5)c4)CC3)cccc2n1`, the Ki in test [1] was 0.501 nM; in test [4], 398 nM; in [11], 200 nM; on D(3) dopamine receptor, 79.4 nM; in test [12] it was 794 nM; in [13], 158 nM. In addition, the inhibitory constant (Ki) in test [2] is 0.2 nM; at D(2) dopamine receptor it was 200 nM; in test [3], 1.26 nM; in test [14], 794 nM; in [15], > 1580 nM.
Consider `Cc1ccc2c(N3CCN(CCc4cccc(N)c4)CC3)cccc2n1`, for which the Ki in test [1] is 15.8 nM; in [2], 0.501 nM; in test [3], 7.94 nM.
`COc1cccc(C(=O)Nc2cccc(CCN3CCN(c4cccc5nc(C)ccc45)CC3)c2)c1`: the Ki in test [1] was 2 nM; in test [4], 1260 nM; in test [2], 0.158 nM; in test [3], 1.58 nM.
In the same order, the values of `Cc1ccc2c(N3CCN(CCc4cccc(NC(=O)NC(C)(C)C)c4)CC3)cccc2n1` are 7.94 nM, 794 nM, 0.251 nM and 3.98 nM.
On to `CCCNC(=O)Nc1cccc(CCN2CCN(c3cccc4nc(C)ccc34)CC2)c1`, for which the Ki is 5.01 nM in test [1], 794 nM in [4], 0.158 nM in test [2] and 2 nM in test [3].
In the case of `CCCS(=O)(=O)Nc1cccc(CCN2CCN(c3cccc4nc(C)ccc34)CC2)c1`, the inhibition constant (Ki) in test [1] is 1.58 nM; in [2], 0.631 nM; in test [3], 2 nM.
On to `Cc1ccc2c(N3CCN(CCc4cccc(-n5cccn5)c4)CC3)cccc2n1`, for which the Ki is 0.501 nM in test [1]; 316 nM in test [4]; 126 nM in [11]; 50.1 nM on D(3) dopamine receptor; > 10000 nM in [12]; 398 nM in test [13]. The inhibitory constant (Ki) in test [2] was 0.158 nM; on D(2) dopamine receptor, 398 nM; in test [3], 1.58 nM; in test [14], 79.4 nM; in test [15], 2000 nM.
In the case of `CCOC(=O)Nc1cccc(CCN2CCN(c3cccc4nc(C)ccc34)CC2)c1`, the inhibitory constant (Ki) in [1] is 1.26 nM; in [4] it was 794 nM; in [2], 0.126 nM; in test [3], 1.26 nM.
As to `Cc1ccc2c(N3CCN(CCc4cccc(NC(=O)c5cccc(F)c5)c4)CC3)cccc2n1`, the inhibition constant Ki is 0.631 nM in test [1], 631 nM in test [4], 0.316 nM in test [2] and 3.16 nM in test [3]. The result in test [5], in test [6] and in test [7] was Active.
